These results are taken from PubChem BioAssay AID602194 (The Scripps Research Institute Molecular Screening Center, 2012).

The structures appear in SMILES notation. In all, about 2,400 compounds went through this assay and about 140 (5.8%) were called active.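 The calls were made as follows: active = mean activation across replicates exceeds the hit threshold derived in the earlier primary screen (cut at about 18% in these data); inactive = the rest.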 The list is a sample of the results.

The target of the assay is Mu-type opioid receptor (Homo sapiens) + Delta-type opioid receptor (Homo sapiens) (UniProt P35372+P41143). The assay can be described thus: agonists of MOR-DOR heterodimerization, counter-screen for MC4R biased agonist project, cell-based, luminescence (AID 602194).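 Also: 100% = deltorphin B at 0.9 µM final and 0% = DMSO alone.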 The following applies: U2OS PathHunter beta-arrestin, beta-gal luminescence; at 9.2 µM; stronger effect = higher value; percent of deltorphin B response, DMSO zero. A digest of the protocol: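 Material: U2OS Mu-Delta cells coexpressing OPRM1, OPRD1 and beta-arrestin. Schedule: 23 h growth, 3 h compound 37 °C, 1 h detection. Measured by: beta-gal complementation luminescence. Read-out: percent activation, mean of triplicates, scaled between DMSO and Deltorphin B. Control set: Deltorphin B high, DMSO low. Repeats: three replicates.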
Mu-type opioid receptor (Homo sapiens) + Delta-type opioid receptor (Homo sapiens), sequence (P35372 whole entry, looked up): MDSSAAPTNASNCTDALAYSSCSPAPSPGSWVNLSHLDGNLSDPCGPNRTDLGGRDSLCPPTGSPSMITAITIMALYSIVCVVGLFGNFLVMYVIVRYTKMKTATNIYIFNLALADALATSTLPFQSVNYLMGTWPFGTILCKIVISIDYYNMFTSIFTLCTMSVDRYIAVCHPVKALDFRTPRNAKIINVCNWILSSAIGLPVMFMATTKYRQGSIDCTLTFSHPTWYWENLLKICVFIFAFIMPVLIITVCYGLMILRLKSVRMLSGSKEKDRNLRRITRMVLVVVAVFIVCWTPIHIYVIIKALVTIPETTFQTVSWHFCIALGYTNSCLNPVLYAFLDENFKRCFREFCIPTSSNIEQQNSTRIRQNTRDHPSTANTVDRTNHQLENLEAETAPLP
Mu-type opioid receptor (Homo sapiens) + Delta-type opioid receptor (Homo sapiens), sequence (P41143 whole entry, looked up): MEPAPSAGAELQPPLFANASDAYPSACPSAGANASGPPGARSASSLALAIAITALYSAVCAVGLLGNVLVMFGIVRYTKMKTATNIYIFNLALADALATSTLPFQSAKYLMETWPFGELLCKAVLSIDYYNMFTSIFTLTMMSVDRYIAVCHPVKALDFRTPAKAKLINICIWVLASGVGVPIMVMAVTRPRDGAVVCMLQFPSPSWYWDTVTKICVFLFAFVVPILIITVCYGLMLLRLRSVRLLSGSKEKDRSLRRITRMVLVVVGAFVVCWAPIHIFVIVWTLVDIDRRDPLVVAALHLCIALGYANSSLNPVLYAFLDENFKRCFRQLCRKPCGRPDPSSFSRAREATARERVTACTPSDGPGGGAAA
(The purpose of a counterscreen is to sort out artefacts and off-target activity.)
On to `Clc1ccccc1Nc1nc(NCc2cccs2)nc2ccsc12`, for which the activation was 5.36% (inactive).
For `COc1ccc(Cc2nnc(NC(=O)c3ccc(OC)cc3OC)s2)cc1` the value was 4.47% (inactive).
Under `N#CCC(=O)N/N=C/c1cn(Cc2ccc3ccccc3c2)c2ccccc12` stands 25.5% (active); under `O=C(Cn1cnc2c(nnn2-c2ccccc2)c1=O)N1CCC(Cc2ccccc2)CC1`, 3.51% (inactive); under `O=C(Nc1nc(-c2ccc(-c3ccccc3)cc2)cs1)c1cnccn1`, 2.08% (inactive).
For `CSc1ccc(/C=N\NC(=O)COc2ccc(Cl)cc2Br)cc1` the value was 5.52% (inactive); for `CC(C)c1ccc2c(c1)c(SC(C)(C)C)c(CC(C)(C)C(=O)O)n2Cc1ccc(Cl)cc1`, 4.65% (inactive); for `O=C(c1cc(-c2cccc(O)c2)on1)N1CCc2ccccc2C1`, 11.4% (inactive).
Consider `Cc1ccc(CCC(=O)Nc2ncc(Cc3cc(Cl)ccc3Cl)s2)o1`, for which the activation was 10.6% (inactive).
As to `O=C(/C=C/c1c(Cl)cccc1Cl)NCc1ccccc1`, the activation was 5.53% (inactive).
For `CC(=O)c1cccc(-c2cnc3c(NC=O)cc(-c4ccc(N(C)C)cc4)cn23)c1` the value was 2.52% (inactive); for `O=C(CCCCCn1c(=S)[nH]c2cc3c(cc2c1=O)OCO3)N1CCN(c2ccc(F)cc2)CC1`, 3.68% (inactive); for `Cc1ccc(Sc2ccc(NC(=O)c3ccc(F)cc3)cc2C#N)cc1`, 4.2% (inactive).
For `CCc1ccc(Nc2ncc3c(n2)CC(c2ccco2)CC3=O)cc1` (stereo not given) the value was 13.5% (inactive).
Under `CC(=O)Nc1cc(-c2ccccc2F)cn2c(-c3cccc(C(F)(F)F)c3)cnc12` stands 2.54% (inactive); under `COc1ccc(Cn2c(C)c(C)c(C#N)c2NC(=O)Nc2ccc(F)cc2)cc1`, 7.17% (inactive); under `COc1ccc(C)c(Cn2c(-c3nonc3N)nc3ccccc32)c1`, 5.04% (inactive).
Turning to `COc1ccc(Nc2oc(-c3ccccc3Cl)nc2C#N)cc1`, the activation is 6.69% (inactive).
Under `COc1ccc(Nc2ncnc3sc(-c4ccccc4)cc23)c(OC)c1` stands 3.93% (inactive); under `CCn1c(SCC(=O)Nc2cccc(F)c2)nnc1-c1cc2cc(Br)ccc2o1`, 6.83% (inactive); under `CC(=O)Nc1ccc(-c2csc(NC(=O)Nc3ccccc3)n2)cc1`, 4.45% (inactive).
Under `O=C(Nc1sc2c(c1-c1nc3ccccc3[nH]1)CCCC2)C1CC1` stands 4.53% (inactive).
Under `COc1ccc(S(=O)(=O)N/N=C\c2ccc(OC)c(COc3ccc(C)cc3[N+](=O)[O-])c2)cc1` stands 3.27% (inactive).
Turning to `Cc1ccc(Nc2nnc(SCC(=O)c3cc4ccccc4o3)s2)cc1C`, the activation was 4.48% (inactive).
Under `Cc1ccc(S(=O)(=O)NCCC(=O)Nc2ccc(C)c(Cl)c2)cc1C` stands 10.4% (inactive).
Under `Cc1cccc(NC(=O)Nc2cccc(Oc3c(F)c(F)c(F)c(F)c3F)c2)c1` stands 6.53% (inactive); under `COc1ccc(S(=O)(=O)N2CCC(C(=O)OCC(=O)c3ccccc3)CC2)cc1[N+](=O)[O-]`, 4.26% (inactive); under `COc1ccc(C(=O)n2nc(-c3ccc(C)cc3)nc2N)cc1OC`, 4.64% (inactive).
For `CCCCN1CC(C)(C)[C@H](CC(=O)Nc2ccc(Br)cc2)C1=O` the value was 4.9% (inactive).
Take `O=C(CCCN1C(=O)/C(=C\c2ccco2)SC1=S)Nc1cccc2ccccc12`: the activation is 4.3% (inactive).
For `COc1ccc(CC(N)c2csc(NC(=O)NC(c3ccccc3)c3ccccc3)n2)cc1` (stereo not given) the value was 27.4% (active); for `O=C(NC(=S)Nc1cccc2c(O)cccc12)c1cccc(Br)c1`, 8.2% (inactive); for `CSc1nc2sc3c(c2c(=O)[nH]1)CCc1ccccc1-3`, 7.74% (inactive).
For `Cc1ccc(-n2nc3cc(Cl)c(NC(=O)c4ccco4)cc3n2)cc1` the value was 0.83% (inactive); for `COc1ccccc1-c1cc(NC(C)=O)c2ncc(-c3ccc(F)cc3)n2c1`, 4.19% (inactive).
Under `Cc1nn2cc(-c3ccc(Cl)cc3)cnc2c1Br` stands 2.93% (inactive); under `CCOc1ccc(/C=C/C(=O)OCC(=O)c2ccccc2OC)cc1OC`, 3.55% (inactive).
Take `COCCN(CCOC)S(=O)(=O)c1ccc(C(=O)Nc2nc3c(s2)CCc2ccccc2-3)cc1`: the activation was 6.22% (inactive).
For `CCCCNc1c(-c2cccc(Sc3ccc(OC)cc3)c2)nc2ccccn12` the value was 6.07% (inactive); for `CCOC(=O)c1nn(-c2ccccc2F)c2nc(Nc3ccccc3)cc(=O)n12`, 17.8% (inactive); for `COc1cc(NC(=O)c2cncc(-c3ccc(C#N)cc3)c2)cc(C(=O)Nc2cccc(C(F)(F)F)c2)c1`, 5.39% (inactive).
For `N#CC(=C1SC=CS1)c1nc(-c2ccccc2)cs1` the value was 3.11% (inactive); for `CCOC(=O)c1[nH]c2c(c1-c1ccccc1)C(=O)CC(c1ccc(Cl)cc1)C2` (stereo not given), 6.76% (inactive); for `Clc1ccc(Nc2ncnc3c2nnn3Cc2ccccc2)cc1`, 5.74% (inactive).
Under `CSc1ccc(S(=O)(=O)NCc2ccc(Cl)cc2)cc1` stands 8.41% (inactive).
In the case of `O=C(NC(c1ccc(-c2ccccc2)cc1)c1cnccn1)C1CCN(CCOc2ccc(Cl)cc2Cl)CC1` (stereo not given), the activation was 9.53% (inactive).
For `CCOC(=O)c1c(-c2ccccc2)oc2cc(Br)c(O)c(C=O)c12` the value was 3.34% (inactive).
Under `O=C(CCCN1C(=O)/C(=C/c2cccs2)SC1=S)Nc1ccc(O)cc1` stands 1.75% (inactive); under `Cc1cc(OCc2cc(C(=O)NCc3cc(C(C)C)no3)no2)cc(C)c1Cl`, 3.52% (inactive); under `Cn1c(=S)sc2ccc3ccccc3c21`, 6.66% (inactive).
Under `O=C(CSc1ccccc1)Nc1nnc(/C=C/c2ccccc2)s1` stands 6.5% (inactive); under `CCN1CCN(CCNC(=O)c2ccc(/C=C3/Sc4ccccc4N(Cc4cccc(C)c4)C3=O)cc2)CC1`, 4.15% (inactive); under `COc1ccc(OCC(=O)Nc2ccc(N3CCC(C)CC3)cc2)cc1`, 2.59% (inactive).
`O=C(NCCc1c[nH]c2ccc(Cl)cc12)c1ccc([N+](=O)[O-])cc1`: the activation was 15.2% (inactive).
For `COc1cccc(NC(=S)NC(=O)c2c(Cl)c(C)nn2C)c1` the value was 3.17% (inactive); for `Cc1ccsc1/C=N/Nc1ccc(Cl)nn1`, 5.93% (inactive); for `CN(C)CCNC(=O)c1cccc(-c2cnc3c(NC=O)cc(-c4cccc(C(F)(F)F)c4)cn23)c1`, 7.61% (inactive).
As for `CCc1ccc2c(c1)cc(CN(C(=S)Nc1ccccc1Cl)C1CC1)c1nnnn12`, the activation is 2.95% (inactive).
With `COC(=O)c1sccc1NC(=O)CCC1CCCC1`, the activation was 6.23% (inactive).
As to `Cc1c(-c2ccccc2)n[nH]c1C(=O)N=Nc1c(O)[nH]c2ccccc12`, the activation was 8.27% (inactive).
Under `CC(=O)c1sc(NC(=O)CCCOc2ccccc2C)nc1C` stands 7.21% (inactive).
For `Cc1ccc(-c2csc(NC(=O)Cn3[nH]c(=O)c4ccccc4c3=O)n2)cc1` the value was 6.76% (inactive).
Turning to `COc1ccc(/C=N/NC(=O)Nc2ccc3nsnc3c2)c(OC)c1`, the activation was 3.63% (inactive).
For `COC(=O)c1sccc1NC(=O)c1cc(OC)c(OC)c(OC)c1` the value was 2.04% (inactive); for `CCCCCCCCCCOC(=O)Cn1c(COc2ccc(C)cc2)[n+](C)c2ccccc21`, 22.4% (active).
Under `Cc1ccc2nc(-c3ccncc3)cc(C(=O)Nc3ccc(OC(F)F)cc3)c2c1` stands 8.13% (inactive); under `Cc1cc(/C=C(/C#N)C(=O)Nc2ccc(Cl)cc2)c(C)n1-c1cccnc1`, 4.36% (inactive); under `COC(=O)c1nc2n(n1)C(c1ccc([N+](=O)[O-])cc1)C(C(=O)Nc1ccc(Cl)cc1)=C(C)N2` (stereo not given), 3.4% (inactive).
In the case of `NC(N)=Nc1nc(-c2ccccc2)c2cc(Cl)ccc2n1`, the activation was 5.11% (inactive).
Under `COc1ccc2sc(-c3ccc(S(C)(=O)=O)cc3)c(C#Cc3cncn3C)c2c1` stands 9.34% (inactive).
For `COc1cccc(-c2cnc3c(NC(C)=O)cc(-c4cc(F)ccc4OC)cn23)c1` the value was 3.13% (inactive).
As to `Cc1ccc(Nc2nnc(SCc3ccccc3)s2)cc1`, the activation was 8.17% (inactive).
Take `Cc1csc(NC(=O)c2ccc(-c3ccc(Cl)cc3Cl)o2)n1`: the activation was 5.41% (inactive).
Under `Cc1ccc([C@H]2C[C@H](O)[C@@H](n3cc(COC(=O)c4ccccc4)nn3)CN2C(=O)C2CCCCC2)cc1` stands 5.71% (inactive).
Under `CCOC(=O)c1c(-c2ccc(C)cc2C)csc1NC(=O)CSc1nnnn1C` stands 7.04% (inactive); under `COc1ccccc1NC(=O)Nc1nnc(Cc2ccc(F)cc2)s1`, 10.7% (inactive); under `O=C(CCCn1c(SCC(=O)c2ccc(F)cc2)nc2ccccc2c1=O)NCc1ccco1`, 33.1% (active).
In the case of `COC(=O)c1c(C)[nH]c(C(=O)/C=C/c2ccc(Cl)cc2)c1C`, the activation is 4.27% (inactive).
`CCCOc1ccc(C(=O)C(CCC(CNCC)C(=O)c2ccc(OCCC)cc2)CNCC)cc1` (stereo not given): the activation was 17.3% (inactive).
With `CC(C)Oc1c(Br)cc(Br)cc1/C=N/NC(N)=S`, the activation was 9.18% (inactive).
Under `Fc1ccccc1/C=N/Nc1cc(N2CCCCC2)ncn1` stands 7.52% (inactive); under `O=C(CCCCCN1C(=O)c2cccc3cccc(c23)C1=O)NCc1ccco1`, 9.12% (inactive).
For `O=C(NC1CCCCCC1)c1cccnc1Sc1ccc(Cl)cc1`, the activation is 3.4% (inactive).
As to `O=C(OC12CC3CC(CC(C3)C1)C2)c1ccc(NCc2cc(O)ccc2O)cc1`, the activation was 7.74% (inactive).
Under `CC(=O)Nc1cc(-c2ccccc2N(C)C)cn2c(-c3ccc(F)c(Cl)c3)cnc12` stands 4.79% (inactive); under `CCC(=O)c1cc2c(cc1NC(=O)c1cccs1)OCCO2`, 3.16% (inactive); under `Oc1ccccc1N1CCN(c2ncnc3sc(-c4ccccc4)cc23)CC1`, 3.28% (inactive).
`CCN(CC)S(=O)(=O)c1ccc(C)c(NC(=O)COc2ccc(Br)cc2Cl)c1`: the activation was 6.67% (inactive).
For `CCN1C[C@@H]2[C@@H]3C(=O)N(Cc4ccccc4)C(=O)[C@@H]3[C@](Cc3ccccc3)(C(=O)OC)N2C1=NC1CCCCC1` the value was 5.52% (inactive); for `CCN(CC)c1ccc(C(=O)N/N=C/c2ccc(N3CCOCC3)cc2)cc1`, 13.2% (inactive).
